Test results published in article PMC5097029 (Biochimica et biophysica acta, 2016).
Where “and” joins values, the source holds several entries; their conditions need not be identical. Equal entries are not always repeated. Ends that are not written are not given here.

Legend:
Jurkat cells = assay: DNA laddering; format: cell-based, human; conditions: 0.1-25 μM, 4 h
In short: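 Jurkat cells (RPMI 1640, 5% CO₂, 37°C) were exposed to test compound for 4 h, alongside medium, vehicle and 50 μM etoposide (4 h or 24 h) controls. DNA was extracted with a kit and run on a 0.8% agarose gel to look for laddering.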

[1] = system: breast cancer cells (MDA-MB-231, SKBR3, MDA-MB-468, T47D, 4T1); format: cell-based, human; mouse; conditions: read-out: IC50 toward breast cancer cells
[2] = MTT cytotoxicity assay, primary HMECs; format: cell-based, human; conditions: % Cytotoxicity, 24 h, mean ± SEM
In short: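 Primary HMECs (MEGM-maintained, ≤6 passages) were seeded at 2 × 10⁵ cells/ml 24 h before treatment. They were exposed for 24 h at 2.5% final FBS, 37°C, 10% CO₂. MTT ([…] final) was added for the last 2 h, with 1% Triton X-100 as the 100%-death control. Formazan was dissolved in DMSO and OD 490 read. Cytotoxicity = (E−N)/(P−N)×100 against vehicle and Triton controls; values are the mean of 3 independent experiments ± SEM.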

[3] = system: Paclitaxel-resistant MCF7-TX400 cells; assay: Trypan blue exclusion, MCF7 and MCF7-TX400; format: cell-based, human; conditions: 24 h
In short: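 MCF7 and paclitaxel-resistant MCF7-TX400 cells were maintained in DMEM/10% FBS at 10% CO₂ for ≤30 passages. They were cultured with or without test compound for 24 h, and viability was scored by trypan blue exclusion counts. Values are the mean of 3 independent experiments ± SEM.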

Jurkat T leukemia cells = assay: MTT cytotoxicity assay, Jurkat cells; format: cell-based, human; conditions: for effect of pan-caspase inhibitor BOC-D-FMK on induced cell death: BOC-D-FMK 40 μM
[4] = MTT cytotoxicity assay, Jurkat cells; format: cell-based, human; conditions: % Cytotoxicity, Jurkat, MTT, 24 h, mean ± SEM
[5] = MTT cytotoxicity assay, MDA-MB-231 cells; format: cell-based, human; conditions: % Cytotoxicity, MTT, 24 h, mean ± SEM
[6] = system: MDA-MB-231 breast cancer cells; assay: MTT cytotoxicity assay, MDA-MB-231 cells; format: cell-based, human; conditions: read-out: IC50 in MDA-MB-231 breast cancer cells; C-terminal amide form
Jurkat T-ALL cells [7] = assay: LDH-release time course, Jurkat cells; format: cell-based, human
In short: (§1)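 Jurkat cells or PBMCs (density-gradient isolated from healthy donors' venous blood) were cultured at 37°C, 5% CO₂, with test compound over a time course. Supernatants taken at each time point were assayed for LDH activity with a commercial kit. Percent cytotoxicity = (E−N)/(P−N)×100, with vehicle as negative and Triton X-100 as positive control. Values are the mean of 3 independent experiments ± SEM.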

[8] = Calcein leakage from large unilamellar vesicles; conditions: 20 min; for calcein leakage (membrane disruption) from LUVs: LUVs of 100% anionic lipid POPS; for calcein leakage from LUVs as lipid composition became less negatively charged: greater proportion of zwitterionic lipid POPC
In short: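 LUVs were made from POPC/POPS films (1 mg total lipid) hydrated in 10 mM Tris, 150 mM NaCl, 1 mM EDTA, pH 7.4, with 70 mM calcein. Suspensions were freeze-thawed five times, extruded 15 times through 100 nm filters, and cleared of free dye on Sephadex G-50. Vesicles were diluted to 10 μM final lipid, given peptide at set peptide:lipid molar ratios and held ~20 min at room temperature. Ex 490/em 520 was read against 1% Triton X-100 and water controls. Samples were run at least in duplicate per preparation; values are the mean of three experiments ± SD.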

human erythrocytes = assay: Hemolysis assay; format: cell-based; conditions: screen of 24 short cationic peptides
Hemolysis assay = format: cell-based, human; conditions: % Hemolysis, human erythrocytes, 4 h, mean ± SEM
[9] = system: cancer cells and normal cells; assay: Specificity factor: IC50 in cancer cells versus normal cells; format: cell-based; conditions: depending on the cancer cell line and the normal cell compared
[10] = system: leukemia cells (Jurkat, THP-1); format: cell-based, human; conditions: read-out: IC50 toward leukemia cells
PBMCs = assay: MTT cytotoxicity assay, normal PBMCs; format: cell-based, human; conditions: read-out: IC50 to PBMC; normal cells (PBMC)
[11] = MTT cytotoxicity assay, normal PBMCs; format: cell-based, human; conditions: % Cytotoxicity, PBMCs, MTT, 24 h, mean ± SEM
[12] = system: 4T1 mouse mammary carcinoma; assay: 4T1 mammary carcinoma model in BALB/c mice; format: in vivo; conditions: IP, gemcitabine 60 mg/kg Q7D, Mastoparan 6 mg/kg Q2D, from day 5
[13] = system: MDA-MB-231 breast cancer cells; assay: Propidium iodide uptake, MDA-MB-231; format: cell-based, human
In short: (§2)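 Jurkat or MDA-MB-231 cells (5 × 10⁵) were exposed to test compound or vehicle. PI (10 μg/ml final) was added 5 min before flow cytometry, and mean channel fluorescence was recorded. For Jurkat, exposure lasted 5 or 10 min, with n=3.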

Jurkat T-ALL cells [14] = assay: Combination with chemotherapeutic agents, MTT assay 72 h; format: cell-based, human
In short: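 Jurkat cells in RPMI 1640 (2.5% FBS final), seeded at 5 × 10⁵ cells/ml just before treatment. Increasing concentrations of a chemotherapeutic agent, with or without test peptide fixed at 4.5 μM, for 72 h at 37°C, 5% CO₂. MTT added at […] final for the last 2 h; DMSO-solubilised formazan read at 490 nm. Percent cytotoxicity scaled between vehicle and 1% Triton X-100; mean of 3 independent experiments ± SEM.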

primary PBMCs = assay: LDH-release time course, PBMCs; format: cell-based, human
In short: as §1

Jurkat T-ALL cells [15] = assay: Propidium iodide uptake, Jurkat; format: cell-based, human; conditions: 25 μM, 5 or 10 min
In short: as §2

HOPC myeloma cells = format: cell-based, mouse; conditions: read-out: IC50 toward myeloma cells
[16] = Mastoparan 4.5 μM (IC10) with vinblastine, Jurkat, MTT 72 h

CC[C@H](C)[C@H](N)C(=O)N[C@@H](CC(N)=O)C(=O)N[C@@H](CC(C)C)C(=O)N[C@@H](CCCCN)C(=O)N[C@@H](C)C(=O)N[C@@H](CC(C)C)C(=O)N[C@@H](C)C(=O)N[C@@H](C)C(=O)N[C@@H](CC(C)C)C(=O)N[C@@H](C)C(=O)N[C@@H](CCCCN)C(=O)N[C@@H](CCCCN)C(=O)N[C@H](C(=O)N[C@@H](CC(C)C)C(N)=O)[C@@H](C)CC [Mastoparan, INLKALAALAKKIL-NH2]
DNA laddering (Jurkat cells): did not cause DNA laddering | IC50 [1]: 20 to 24 µM | cytotoxicity ([2]; 10 μM Mastoparan): 16 ± 1% | cytotoxicity ([2]; 25 μM Mastoparan): 37 ± 7% | cytotoxicity ([2]; 50 μM Mastoparan): 67 ± 14% | toxicity to MCF7-TX400 cells compared with parental MCF7 cells [3]: as toxic | effect of pan-caspase inhibitor BOC-D-FMK on induced cell death (Jurkat T leukemia cells; Jurkat, MTT 24 h): not reversed | cytotoxic potency of amidated form compared with free carboxyl form (Jurkat T leukemia cells; Jurkat, MTT 24 h): significantly more potent | fold more potent than Mastoparan-COOH (Jurkat T leukemia cells; Mastoparan-NH2 versus Mastoparan-COOH): 8–11 fold | IC50 (Jurkat T leukemia cells; read-out: IC50 in Jurkat T-ALL cells, C-terminal amide form): 9.1 µM | cytotoxicity ([4]; 10 μM Mastoparan): 64 ± 7% | cytotoxicity ([4]; 25 μM Mastoparan): 95 ± 4% | cytotoxicity ([4]; 50 μM Mastoparan): 97 ± 1% | cytotoxicity ([5]; MDA-MB-231, 10 μM Mastoparan): 20 ± 1% | cytotoxicity ([5]; MDA-MB-231, 25 μM Mastoparan): 62 ± 2% | cytotoxicity ([5]; MDA-MB-231, 50 μM Mastoparan): 96 ± 1% | IC50 [6]: 22 µM | time at which cytotoxicity peaked (Jurkat T-ALL cells [7]): 8 h | calcein leakage (membrane disruption) from LUVs [8]: caused membrane disruption | calcein leakage from LUVs as lipid composition became less negatively charged [8]: largely unchanged | hemolytic activity in preliminary screen (human erythrocytes): devoid of hemolytic activity | hemolysis (Hemolysis assay; 10 μM Mastoparan): 1 ± 1% | hemolysis (Hemolysis assay; 25 μM Mastoparan): 2 ± 1% | hemolysis (Hemolysis assay; 50 μM Mastoparan): 7 ± 1% | specificity factor (selectivity index): fold-difference in the IC50 between cancer cells and normal cells [9]: 2–6 fold | IC50 [10]: 8 to 9.2 µM | IC50 (PBMCs): 48 µM | cytotoxicity ([11]; 10 μM Mastoparan): 13 ± 5% | cytotoxicity ([11]; 25 μM Mastoparan): 29 ± 7% | cytotoxicity ([11]; 50 μM Mastoparan): 49 ± 3% | tumour growth (tumour volume and mass) in comparison to saline-treated mice [12]: not statistically significant | PI uptake (membrane integrity) [13]: rapid PI uptake | IC10 concentration (Jurkat T-ALL cells [14]; Jurkat T-ALL cells): 4.5 µM | fold reduction of the EC50 of etoposide (Jurkat T-ALL cells [14]; Mastoparan 4.5 μM (IC10) with etoposide, Jurkat, MTT 72 h): approximately 2 fold | increase of vinblastine-mediated cytotoxicity (Jurkat T-ALL cells [14]; [16]): 10% and ~ 10% | ΔIC50 of vinblastine (Jurkat T-ALL cells [14]; [16]): ~ 1.2 fold | time at which cytotoxicity peaked (primary PBMCs): 8 h | PI uptake (membrane integrity) (Jurkat T-ALL cells [15]): rapid PI uptake | IC50 (HOPC myeloma cells): ~11 µM

COc1cc([C@@H]2c3cc4c(cc3[C@@H](O[C@@H]3O[C@@H]5CO[C@@H](C)O[C@H]5[C@H](O)[C@H]3O)[C@H]3COC(=O)[C@H]23)OCO4)cc(OC)c1O [etoposide, reference compound]
effect of pan-caspase inhibitor BOC-D-FMK on induced cell death (Jurkat T leukemia cells; Jurkat, MTT 24 h): significantly reduced

Nc1ccn([C@@H]2O[C@H](CO)[C@@H](O)C2(F)F)c(=O)n1 [gemcitabine, reference compound]
tumour growth (tumour volume and mass) in comparison to saline-treated mice [12]: not statistically significant

INLKALAALAKKIL-COOH (INLKALAALAKKIL-OH) [Mastoparan-COOH, reference compound]
calcein leakage (membrane disruption) from LUVs [8]: caused membrane disruption | calcein leakage from LUVs as lipid composition became less negatively charged [8]: significantly reduced
